High-throughput results as filed in PubChem BioAssay.
Rows were chosen to be rich in hits. Some 2.2% of all compounds tested hit in one or more screens of this group.
V-ATPase pHluor = regulators of yeast V-ATPase proton pumping, primary screen, pHLuorin cytosolic pH fluorescence. response, % at 10 µM. actives 0.37% (n = 350,000). S. cerevisiae; in the data active means response mostly above about 7.3%, no sharp cut-off; inactive means mostly below about 5.4%; further: actives read high
GalR3 antagonist = GalR3 antagonists in HEK293 cells, primary screen, cell-based, fluorescence readout. Galanin receptor type 3 (Homo sapiens), O60755. HEK293 GalR3-CNG cAMP membrane potential fluorescence; galR3 body fused to GalR1 C-terminus. inhibition, % at 3 µM. actives 0.44% (n = 360,000). AID 651719, 2012;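 active means inhibition above the screen-wide average plus 3 SD, cut at about 13% in these data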;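 further: forskolin and galanin both at EC90 stimulate the cells; cAMP rise reported by CNG channel membrane potential dye signal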
Target sequence (O60755 1-299 limits assumed): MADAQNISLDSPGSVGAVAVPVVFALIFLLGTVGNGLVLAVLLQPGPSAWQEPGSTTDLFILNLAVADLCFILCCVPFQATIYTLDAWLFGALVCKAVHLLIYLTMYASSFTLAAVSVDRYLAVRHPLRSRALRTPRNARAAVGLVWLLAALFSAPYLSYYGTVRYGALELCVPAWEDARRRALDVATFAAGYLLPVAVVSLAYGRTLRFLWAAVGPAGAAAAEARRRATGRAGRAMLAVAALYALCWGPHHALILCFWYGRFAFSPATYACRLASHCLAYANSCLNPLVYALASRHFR
HIV Env fusion = inhibitors of HIV-1 Env-driven cell-cell fusion, primary screen, HeLa-JRFL effector, CEM21 target cells, luciferase | inhibition, % at 12.3 µM | actives 1.1% (n = 360,000);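 active means mean replicate inhibition score of at least 50 and every replicate individually at or above 50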
NR2E3 ag-1 = inhibitors of NR2E3-RetCOR corepressor binding, primary screen, NR2E3 agonist project, biochemical, TR-FRET, GST-NR2E3, biotin-RetCOR; actives 0.12% (n = 320,000); 1536-well; inhibition of corepressor binding, % at 4.78 µM;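 active means percent inhibition above the cutoff of mean plus 3 SD of all tested compounds, set per screening campaign, cut at about 20% in these data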
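Material: NR2E3–RetCOR corepressor complex | Quantity: 1.35 nM GST-tagged NR2E3 final | Schedule: 5 h at 4 °C | Replication: Singlicate compound wells | Reagent: RetCOR corepressor, biotinylated, 7 nM | Controls: Biotin wells as high control, 0.6% DMSO wells as low control | Signal: TR-FRET, Eu(K)-anti-GST donor, streptavidin-D2 acceptor, ex 340, em 617/671 nm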
NR2E3 ag-2 = NR2E3 agonists in two-hybrid cells, primary screen, cell-based, luminescence, CHO-S, Gal4-NCOR/VP16-NR2E3 | inhibition of corepressor binding, % at 3.98 µM | luciferase | AID 602229, 2012 | actives 0.35% (n = 360,000);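 active means inhibition above the mean of all tested compounds plus 3 SD, cut at about 70% in these data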;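 further: higher means lower luciferase signal from less NR2E3 corepressor binding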
GAA850 FXN act = FXN promoter activators, primary screen, cell-based, luciferase luminescence, HEK293 lucGAA850; HEK293 lucGAA850 FXN promoter luciferase reporter, 24 h; percent of 10 µM SAHA response; activation, % at 6 µM; actives 0.56% (n = 360,000); AID 540364, 2011;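 active means activation above the average of all compounds screened plus 3 SD, cutoff fixed separately per campaign, cut at about 7.5% in these data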
NR2E3 agonist cf = NR2E3 agonists, confirmation, biochemical, TR-FRET. shares compounds with NR2E3 ag-1. cell-free NR2E3 corepressor release, 5 h. activation (reported as inhibition), % at 3.98 µM. actives 39% (n = 360). AID 2379, 2010; in the data active means activation above about 20%
PPARg-NCOR2 ctr = agonists of PPARg-NCOR2 corepressor interaction, counter-screen for NR2E3 agonist project, biochemical, TR-FRET | shares compounds with NR2E3 ag-1 | actives 45% (n = 360) | TR-FRET PPARg-NCOR2 coregulator interaction | inhibition, % at 3.98 µM | AID 504787, 2011; in the data active means inhibition above about 20%
Hits are given with their value; n = inactive; u = inconclusive; x = no result given.

SMILES	V-ATPase pHluor	GalR3 antagonist	HIV Env fusion	NR2E3 ag-1	NR2E3 ag-2	GAA850 FXN act	NR2E3 agonist cf	PPARg-NCOR2 ctr
CC(Sc1cnc2ccccc2n1)C(=O)O (stereo not drawn)	n	n	n	30	n	n	n	n
COc1cccc(CNC(=O)COC(=O)/C(C#N)=C/c2ccc(N(C)C)cc2)c1	n	n	n	31	n	n	36	35
Cn1c2ccccc2c(=O)c2c(=O)n(Cc3ccco3)c(-c3ccc(F)cc3)nc21	n	n	n	34.5	n	n	n	n
O=C(CS(=O)(=O)c1ccccc1)CS(=O)(=O)c1ccccc1	x	n	n	x	x	x	x	x
CC(NC(=O)Cn1nc(-c2ccccc2)c2ccccc2c1=O)c1ccccc1 (stereo not drawn)	n	n	n	n	n	n	x	x
C[C@H]1CN([C@@H](C)CO)S(=O)(=O)c2ccc(-c3cccc(C#N)c3)cc2O[C@H]1CN(C)C(=O)c1ccncc1	x	x	n	x	x	x	x	x
COc1ccccc1NC(=O)N1CCC(NC(=O)C2CCCCC2)CC1	n	n	n	32	n	n	n	n
Cc1ccc(-c2c3c([nH]c(=S)c2C#N)CCCC3)o1	n	n	n	49	n	n	82	75
COc1ccc(S(=O)(=O)N(C)C[C@H]2OCCCC[C@H](C)Oc3ccc(NC(=O)Nc4cccc5ccccc45)cc3C(=O)N([C@@H](C)CO)C[C@H]2C)cc1	x	x	n	x	x	x	x	x
Cn1cc(Cl)c(-c2n[nH]c(=S)n2-c2ccc(F)cc2)n1	n	n	n	20.3	n	n	n	n
Cc1c(Cl)c(-c2n[nH]c(=S)n2-c2ccc(F)cc2)nn1C	n	n	x	20.8	n	n	n	n
C[C@@H]1CN([C@H](C)CO)C(=O)Cc2cc(NC(=O)C3CC3)ccc2O[C@H]1CN(C)Cc1ccccc1	x	x	n	x	x	x	x	x
Cc1nn(C)cc1-c1n[nH]c(=S)n1-c1ccc(F)cc1	n	n	n	n	n	n	x	x
O=C(O)CCc1ccc(-c2ccc(Br)cc2)o1	n	n	n	35	n	n	36	32
CC(C)n1c2ccccc2c2nnc(SCC(=O)Nc3ccccc3C(=O)O)nc21	n	n	n	26	n	n	n	n
COc1ccccc1NC(=O)c1ccccc1NS(=O)(=O)c1cccs1	n	n	n	n	n	n	x	x
C[C@@H]1CCCCO[C@@H](CN(C)C(=O)Nc2ccc3c(c2)OCO3)[C@@H](C)CN([C@H](C)CO)C(=O)c2cc(NC(=O)Cc3ccccc3)ccc2O1	x	x	n	x	x	x	x	x
CN1C(=O)c2cc(NC(=O)c3ccc(F)cc3)ccc2OC[C@@H]2O[C@H](CC(=O)NCC3CC3)CC[C@@H]21	x	x	n	x	x	x	x	x
NS(=O)(=O)c1ccc(CCNC(=O)c2ccc(Cl)c(S(=O)(=O)N3CCCCC3)c2)cc1	n	n	n	x	n	n	x	x
Cn1cc(Cl)c(-c2n[nH]c(=S)n2-c2ccccc2)n1	n	n	n	26.9	n	n	n	n
CCCCc1c(-c2ccccc2OC)ncn1Cc1ccc(Cl)cc1	x	n	n	x	n	x	x	x
CCOC(=O)COc1cc(Br)c(/C=N/Nc2ccccc2)cc1OC	n	n	n	26	n	n	n	n
CO[C@H]1CN(C)C(=O)c2cc(C#N)ccc2OC[C@@H]2O[C@H](CC[C@H]2OC)CCN(C)C(=O)[C@H]1C	x	x	n	x	x	x	x	x
COC(=O)Sc1nnc(-c2ccc(Br)cc2)o1	x	x	x	27.0	x	x	22.4	34.8
COCC(=O)N1CCC2(CC1)CN(C(=O)c1ccccn1)[C@H](CO)c1c2c2ccc(OC)cc2n1C	x	x	n	x	x	x	x	x
SMILES	V-ATPase pHluor	GalR3 antagonist	HIV Env fusion	NR2E3 ag-1	NR2E3 ag-2	GAA850 FXN act	NR2E3 agonist cf	PPARg-NCOR2 ctr
Cc1cc(N2C(=O)C(O)=C(C(=O)c3cc4ccccc4o3)C2c2cccc(Br)c2)no1 (stereo not drawn)	n	n	n	37.8	n	n	48.3	46.2
CO[C@@H]1CN(C)C(=O)c2ccc(NC(=O)Cc3ccccc3)cc2OC[C@@H](C)NC[C@@H]1C	x	x	n	x	x	x	x	x
O=C1C(=O)N(Cc2cccnc2)C(c2cccc(F)c2)/C1=C(/O)c1ccc2c(c1)OCO2 (stereo not drawn)	n	n	x	23.5	n	n	26.3	28.0
O=C(Cc1ccncc1)Nc1ccc2c(c1)[C@H]1C[C@@H](CC(=O)N3CCCCC3)O[C@@H](CO)[C@H]1O2	x	x	n	x	x	x	x	x
Cn1c(=O)c2[nH]c(CCCCc3nc4ccccc4[nH]3)nc2n(C)c1=O	n	n	n	x	n	n	x	x
Cc1ccc(CSCCNC(=O)c2ccc(N(C)S(=O)(=O)c3ccccc3)cc2)cc1	n	n	x	22	n	n	n	n
O=C(C1CCN(S(=O)(=O)c2cccc3nsnc23)CC1)N1CC=C(c2ccccc2)CC1	n	n	n	n	n	n	x	x
CCCCOc1ccc(S(=O)(=O)NNC(=O)C2Cc3c(ccc4ccccc34)O2)cc1 (stereo not drawn)	n	n	n	n	n	n	x	x
COc1ccccc1-c1cn(CC[C@H]2CC[C@H](NC(=O)C3CC3)[C@@H](CO)O2)nn1	x	x	n	x	x	x	x	x
CC1(C(=O)NCc2ccccc2)CCC(=O)N1C1CCN(Cc2ccccc2)CC1 (stereo not drawn)	x	n	u	x	n	x	x	x
Cc1cc(C(=O)OCC(=O)c2cccs2)c2ccccc2n1	n	n	n	n	n	n	x	x
O=C(C1=C(O)C(=O)N(Cc2ccco2)C1c1cccnc1)c1cc2ccccc2o1 (stereo not drawn)	n	n	x	38.0	n	n	42.7	42.0
